Reference: ChEMBL document CHEMBL3588763, “Styryl-N-phenyl-N'-(2-chloroethyl)ureas and styrylphenylimidazolidin-2-ones as new potent microtubule-disrupting agents using combretastatin A-4 as model” (Eur J Med Chem, 2015)
Active and inactive are the calls of the source. The calls are words filed in the database; no cut-off is given here.

What was measured:
[1] = biological target: T1, Tubulin beta (Homo sapiens) (UniProt P68371+Q9H4B7+Q13509+P04350+Q3ZCM7+P07437+Q13885+Q9BVA1+Q9BUF5+A6NNZ2); test: Inhibition of N,N-ethylene-bis(iodoacetamide) binding to Tubulin beta colchicines-binding site in human M21 cells assessed as adduct formation at 910 nM by Western blot analysis; assay type: cell-based
[2] = biological target: T1, Tubulin beta (Homo sapiens); test: Inhibition of N,N-ethylene-bis(iodoacetamide) binding to Tubulin beta colchicines-binding site in human M21 cells assessed as adduct formation at 2500 nM by Western blot analysis; assay type: cell-based
MCF7 = test: Antiproliferative activity against human MCF7 cells assessed as cell growth inhibition after 48 hrs by sulforhodamine B assay; assay type: functional, cell-based; conditions: MCF7, 48 h
Procedure, shortened: (§1)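 NCI-style SRB screen with minor changes. Cells seeded per well in DMEM with 5% FBS: HT-29 4.0 x 10^3, M21 3.0 x 10^3, MCF-7 2.5 x 10^3, HT-1080 2.5 x 10^3. After 24 h, serially diluted drug was added at 50 µM to 1 nM final, DMSO <0.5%, for 48 h. Fixed with cold TCA, stained with SRB, read at 530–568 nm against plates fixed on treatment day. At least two experiments in triplicate, CV <10%.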

M21 [3] = test: Induction of cell cycle arrest in human M21 cells assessed as cells accumulation at subG1 phase at 63 nM after 24 hrs by flow cytometry (reference value: 1.2%); assay type: functional
HT-29 = test: Antiproliferative activity against human HT-29 cells assessed as cell growth inhibition after 48 hrs by sulforhodamine B assay; assay type: functional, cell-based; conditions: HT-29, 48 h; procedure, shortened: as §1
M21 [4] = test: Antiproliferative activity against human M21 cells assessed as cell growth inhibition after 48 hrs by sulforhodamine B assay; assay type: functional, cell-based; conditions: M21, 48 h; procedure, shortened: as §1
M21 [5] = test: Induction of cell cycle arrest in human M21 cells assessed as cells accumulation at G2/M phase at 63 nM after 24 hrs by flow cytometry (reference value: 22.1%); assay type: functional
[6] = Antiproliferative activity against human HT1080 cells assessed as cell growth inhibition after 48 hrs by sulforhodamine B assay; assay type: functional, cell-based; conditions: HT-1080, 48 h
[7] = biological target: T1, Tubulin beta (Homo sapiens); test: Inhibition of N,N-ethylene-bis(iodoacetamide) binding to Tubulin beta colchicines-binding site in human M21 cells assessed as adduct formation at 410 nM by Western blot analysis; assay type: cell-based
M21 [8] = test: Induction of cell cycle arrest in human M21 cells assessed as cells accumulation at S phase at 63 nM after 24 hrs by flow cytometry (reference value: 22.2%); assay type: functional
M21 [9] = test: Induction of microtubule depolymerization and cytoskeleton disruption in human M21 cells at 63 nM after 16 hrs by immunofluorescence assay
M21 [10] = test: Induction of cell cycle arrest in human M21 cells assessed as cells accumulation at G0/G1 phase at 63 nM after 24 hrs by flow cytometry (reference value: 54.5%); assay type: functional
[11] = biological target: T1, Tubulin beta (Homo sapiens); test: Inhibition of N,N-ethylene-bis(iodoacetamide) binding to Tubulin beta colchicines-binding site in human M21 cells assessed as adduct formation at 100000 nM by Western blot analysis; assay type: cell-based
M21 [12] = test: Induction of cell cycle arrest in human M21 cells assessed as cells accumulation at G0/G1 phase at 10 nM after 24 hrs by flow cytometry (reference value: 54.5%); assay type: functional
M21 [13] = test: Induction of cell cycle arrest in human M21 cells assessed as cells accumulation at G2/M phase at 10 nM after 24 hrs by flow cytometry (reference value: 22.1%); assay type: functional
M21 [14] = test: Induction of microtubule depolymerization and cytoskeleton disruption in human M21 cells at 10 nM after 16 hrs by immunofluorescence assay
M21 [15] = test: Induction of cell cycle arrest in human M21 cells assessed as cells accumulation at S phase at 10 nM after 24 hrs by flow cytometry (reference value: 22.2%); assay type: functional
M21 [16] = test: Induction of cell cycle arrest in human M21 cells assessed as cells accumulation at subG1 phase at 10 nM after 24 hrs by flow cytometry (reference value: 1.2%); assay type: functional
M21 [17] = test: Induction of cell cycle arrest in human M21 cells assessed as cells accumulation at G0/G1 phase at 760 nM after 24 hrs by flow cytometry (reference value: 54.5%); assay type: functional
[18] = biological target: T1, Tubulin beta (Homo sapiens); test: Binding affinity to Tubulin beta in human M21 cells assessed as tubulin acylation at 3100 nM after 24 hrs by electrophoretic mobility shift assay; assay type: cell-based
M21 [19] = test: Induction of cell cycle arrest in human M21 cells assessed as cells accumulation at subG1 phase at 760 nM after 24 hrs by flow cytometry (reference value: 1.2%); assay type: functional
M21 [20] = test: Induction of cell cycle arrest in human M21 cells assessed as cells accumulation at S phase at 760 nM after 24 hrs by flow cytometry (reference value: 22.2%); assay type: functional
M21 [21] = test: Induction of cell cycle arrest in human M21 cells assessed as cells accumulation at G2/M phase at 760 nM after 24 hrs by flow cytometry (reference value: 22.1%); assay type: functional
M21 [22] = test: Induction of microtubule depolymerization and cytoskeleton disruption in human M21 cells at 760 nM after 16 hrs by immunofluorescence assay
[23] = biological target: T1, Tubulin beta (Homo sapiens); test: Binding affinity to Tubulin beta in human M21 cells assessed as tubulin acylation at 1500 nM after 24 hrs by electrophoretic mobility shift assay; assay type: cell-based

| Compound | IC50 (MCF7) [µM] | IC50 (HT-29) [µM] | IC50 (M21 [4]) [µM] | IC50 [6] [µM] | further results |
| --- | --- | --- | --- | --- | --- |
| O=C1NCCN1c1ccc(/C=C\c2cccc(Cl)c2)cc1 | 0.038 | 0.025 | 0.027 | 0.035 | inhibition [1]: Active; inhibition [2]: Active; Activity (M21 [3]): 13.6%; Activity (M21 [5]): 55.1%; inhibition [7]: Active; Activity (M21 [8]): 13.9%; Activity (M21 [9]): Active; Activity (M21 [10]): 17.4% |
| COc1cc(/C=C/c2ccc(N3CCNC3=O)cc2)cc(OC)c1OC | 0.54 | 0.37 | 0.55 | 0.4 | inhibition [11]: Active |
| CCNC(=O)Nc1ccc(/C=C\c2cccc(Cl)c2)cc1 | 32 | 26 | 35 | 31 |  |
| CCNC(=O)Nc1ccc(/C=C/c2cccc(Cl)c2)cc1 | 20 | > 20 | > 20 | > 20 |  |
| COc1ccc(/C=C\c2cc(OC)c(OC)c(OC)c2)cc1O [COMBRETASTATIN A4] | 0.0021 | 0.56 | 0.0016 |  | Activity (M21 [12]): 4.5%; Activity (M21 [13]): 91.4%; Activity (M21 [14]): Active; Activity (M21 [15]): 6.6%; Activity (M21 [16]): 7.5% |
| O=C1NCCN1c1ccc(/C=C/c2cccc(Cl)c2)cc1 | 20 | 17 | 19 | > 20 |  |
| O=C(NCCCl)Nc1ccc(/C=C\c2cccc(Cl)c2)cc1 | 0.2 | 0.13 | 0.17 | 0.17 | Activity (M21 [17]): 2.1%; Activity [18]: Active; Activity (M21 [19]): 2.2%; Activity (M21 [20]): 3.7%; Activity (M21 [21]): 92%; Activity (M21 [22]): Active; Activity [23]: Active |
| CCNC(=O)Nc1ccc(/C=C/c2cc(OC)c(OC)c(OC)c2)cc1 | 17 | 12 | 29 | 16 |  |
| CCNC(=O)Nc1ccc(/C=C\c2cc(C)cc(C)c2)cc1 | 17 | 11 | 16 | 15 |  |
| CCNC(=O)Nc1ccc(/C=C\c2cc(OC)c(OC)c(OC)c2)cc1 | 21 | 21 | 21 | 29 |  |
